Converted amounts (≈) assume the structure as drawn. The source made the active and inactive calls. The rule behind the calls is not given here.
Assays:
[1] = Fraction unbound in human plasma at 20 uM after 18 hrs by equilibrium dialysis method; type: ADME, cell-free
[2] = test system: Mycolicibacterium smegmatis; assay: Binding affinity to Mycobacterium smegmatis recombinant DprE1 assessed as residence time
Outline: (§1)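 Progress curves (fluorescence vs time) recorded at several inhibitor concentrations with 75 nM Msm DprE1 in the FAD/HRP/Amplex Red coupled assay, pH 8.5, 25 °C. A single-step reversible slow-binding model was fitted globally, with vs and vi fitted per concentration and koff and Kiapp shared. Half-life and residence time were derived from koff.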

Pseudomonas aeruginosa [3] = assay: Antimicrobial activity against Pseudomonas aeruginosa ARC546 at 100 uM; type: functional, organism-based
Outline: (§2)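 Nonmycobacterial panel of Candida albicans, Gram-negative and Gram-positive pathogens.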

[4] = test system: Mycobacterium tuberculosis; assay: Antimycobacterial activity against Mycobacterium tuberculosis over expressing InhA after 5 days by standard microdilution method; type: functional; settings: 120 h
Haemophilus influenzae [5] = assay: Antimicrobial activity against Haemophilus influenzae ARC158 at 100 uM; type: functional, organism-based; outline: as §2
Cytochrome P450 2C9 = Cytochrome P450 2C9 (Homo sapiens, UniProt P11712); assay: Inhibition of CYP2C9 (unknown origin); type: ADME
Chain of Cytochrome P450 2C9 (P11712 whole entry, canonical isoform): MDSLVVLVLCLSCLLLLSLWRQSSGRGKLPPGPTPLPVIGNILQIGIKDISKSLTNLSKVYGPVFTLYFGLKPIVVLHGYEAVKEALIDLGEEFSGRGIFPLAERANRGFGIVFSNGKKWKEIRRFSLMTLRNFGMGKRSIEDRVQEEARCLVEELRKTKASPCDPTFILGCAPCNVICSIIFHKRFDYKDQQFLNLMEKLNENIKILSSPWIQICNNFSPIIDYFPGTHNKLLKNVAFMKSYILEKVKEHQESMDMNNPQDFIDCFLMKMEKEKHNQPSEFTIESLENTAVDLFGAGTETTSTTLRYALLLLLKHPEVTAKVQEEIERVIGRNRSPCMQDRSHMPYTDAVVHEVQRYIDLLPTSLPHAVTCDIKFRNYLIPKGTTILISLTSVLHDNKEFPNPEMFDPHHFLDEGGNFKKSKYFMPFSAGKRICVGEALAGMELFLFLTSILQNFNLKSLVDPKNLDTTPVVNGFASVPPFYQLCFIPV
Outline: (§3)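 CYP inhibition IC50 measured on isoforms CYP3A4, CYP2D6, CYP2C9, CYP2C19 and CYP1A2.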

[6] = test system: Mycobacterium tuberculosis; assay: Antimycobacterial activity against Mycobacterium tuberculosis over expressing TopA after 5 days by standard microdilution method; type: functional; settings: 120 h
[7] = biological target: Voltage-gated inwardly rectifying potassium channel KCNH2 (Homo sapiens, UniProt Q12809); assay: Inhibition of human ERG by medium-throughput electrophysiology
Chain of Voltage-gated inwardly rectifying potassium channel KCNH2 (Q12809 whole entry): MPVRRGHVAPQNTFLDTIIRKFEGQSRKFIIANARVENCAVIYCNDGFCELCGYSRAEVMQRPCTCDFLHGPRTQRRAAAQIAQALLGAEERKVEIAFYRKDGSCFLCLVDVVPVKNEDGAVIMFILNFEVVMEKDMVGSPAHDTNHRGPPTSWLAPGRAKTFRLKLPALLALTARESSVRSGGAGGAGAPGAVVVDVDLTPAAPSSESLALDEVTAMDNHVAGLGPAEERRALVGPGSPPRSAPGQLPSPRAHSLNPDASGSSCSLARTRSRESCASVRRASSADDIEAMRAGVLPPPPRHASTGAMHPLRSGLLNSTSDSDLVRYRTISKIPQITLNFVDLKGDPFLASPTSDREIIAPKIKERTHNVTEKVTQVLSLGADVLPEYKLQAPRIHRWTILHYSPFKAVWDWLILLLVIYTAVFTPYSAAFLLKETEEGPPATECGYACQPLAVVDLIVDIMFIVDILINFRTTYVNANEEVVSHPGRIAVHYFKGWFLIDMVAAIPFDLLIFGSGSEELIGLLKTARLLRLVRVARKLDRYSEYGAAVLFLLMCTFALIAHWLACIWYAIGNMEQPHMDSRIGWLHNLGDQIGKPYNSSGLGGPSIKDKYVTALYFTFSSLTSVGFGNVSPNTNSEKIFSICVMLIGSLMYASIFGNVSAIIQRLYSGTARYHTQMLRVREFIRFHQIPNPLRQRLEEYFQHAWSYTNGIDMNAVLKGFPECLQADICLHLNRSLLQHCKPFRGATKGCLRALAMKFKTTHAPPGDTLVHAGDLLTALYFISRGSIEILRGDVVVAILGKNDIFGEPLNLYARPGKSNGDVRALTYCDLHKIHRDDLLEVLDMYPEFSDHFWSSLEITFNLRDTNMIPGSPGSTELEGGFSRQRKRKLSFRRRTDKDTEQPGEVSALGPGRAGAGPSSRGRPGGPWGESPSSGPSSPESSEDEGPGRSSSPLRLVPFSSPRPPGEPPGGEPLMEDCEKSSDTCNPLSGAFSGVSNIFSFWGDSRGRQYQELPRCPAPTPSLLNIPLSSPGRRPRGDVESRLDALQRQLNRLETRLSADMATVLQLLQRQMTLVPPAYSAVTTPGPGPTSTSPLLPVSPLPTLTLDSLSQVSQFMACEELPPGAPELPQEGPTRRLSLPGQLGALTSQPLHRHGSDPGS

[8] = test system: Mycolicibacterium smegmatis; assay: Antimicrobial activity against Mycobacterium smegmatis ATCC 607 at 100 uM; type: functional, organism-based
Streptococcus pneumoniae = assay: Antimicrobial activity against Streptococcus pneumoniae ARC548 at 100 uM; type: functional, organism-based; outline: as §2
[9] = test system: Mycolicibacterium smegmatis; assay: Binding affinity to Mycobacterium smegmatis recombinant DprE1 assessed as half life; outline: as §1
[10] = Intrinsic clearance in rat cryopreserved hepatocytes assessed per 10^6 cells at 1 uM up to 120 mins by LC-MS/MS analysis; type: ADME, cell-based, Hepatocyte; settings: read-out: CLH
[11] = Permeability of the compound from apical to basolateral side in human Caco2 cells; type: ADME, cell-based; settings: Caco-2, read-out: permeability
Escherichia coli [12] = assay: Antimicrobial activity against Escherichia coli ARC524 at 100 uM; type: functional, organism-based; outline: as §2
Mu-type opioid receptor = Mu-type opioid receptor (Homo sapiens, UniProt P35372); assay: Inhibition of mu opioid receptor (unknown origin)
Chain of Mu-type opioid receptor (P35372 whole entry): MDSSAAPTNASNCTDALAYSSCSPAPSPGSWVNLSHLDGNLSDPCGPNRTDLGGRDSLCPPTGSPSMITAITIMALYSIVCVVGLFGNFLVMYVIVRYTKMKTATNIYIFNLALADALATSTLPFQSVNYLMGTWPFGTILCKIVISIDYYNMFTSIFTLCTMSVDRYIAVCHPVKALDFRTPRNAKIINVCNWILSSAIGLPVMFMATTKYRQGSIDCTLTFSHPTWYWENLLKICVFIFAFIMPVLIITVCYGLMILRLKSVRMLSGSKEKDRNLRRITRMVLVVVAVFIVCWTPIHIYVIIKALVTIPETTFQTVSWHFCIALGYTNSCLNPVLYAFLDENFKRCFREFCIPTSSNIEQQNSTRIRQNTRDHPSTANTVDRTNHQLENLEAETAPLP
Outline: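 Secondary pharmacology panel of binding, enzyme and functional assays covering 24 molecular targets. Activity recorded as a defined Ki/IC50/EC50.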

Pseudomonas aeruginosa [13] = assay: Antimicrobial activity against Pseudomonas aeruginosa ARC545 at 100 uM; type: functional, organism-based; outline: as §2
Cytochrome P450 2C19 = Cytochrome P450 2C19 (Homo sapiens, UniProt P33261); assay: Inhibition of CYP2C19 (unknown origin); type: ADME; outline: as §3
Chain of Cytochrome P450 2C19 (P33261 whole entry): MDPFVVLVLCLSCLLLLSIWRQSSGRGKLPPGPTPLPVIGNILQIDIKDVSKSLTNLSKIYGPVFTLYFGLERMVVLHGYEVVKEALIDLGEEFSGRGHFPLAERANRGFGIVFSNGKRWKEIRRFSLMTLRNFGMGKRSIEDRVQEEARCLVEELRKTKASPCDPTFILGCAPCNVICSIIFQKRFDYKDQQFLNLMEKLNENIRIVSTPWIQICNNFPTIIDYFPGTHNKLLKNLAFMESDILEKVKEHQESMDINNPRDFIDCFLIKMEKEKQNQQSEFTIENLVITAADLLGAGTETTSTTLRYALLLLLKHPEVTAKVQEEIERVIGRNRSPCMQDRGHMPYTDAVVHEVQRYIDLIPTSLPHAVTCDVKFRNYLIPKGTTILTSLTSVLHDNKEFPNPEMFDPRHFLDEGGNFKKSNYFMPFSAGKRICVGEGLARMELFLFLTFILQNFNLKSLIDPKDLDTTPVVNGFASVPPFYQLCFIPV

Staphylococcus aureus = assay: Antimicrobial activity against Staphylococcus aureus ARC517 at 100 uM; type: functional, organism-based; outline: as §2
[14] = test system: Mycolicibacterium smegmatis; assay: Antimicrobial activity against Mycobacterium smegmatis mc2155 at 100 uM; type: functional, organism-based; settings: str. MC2 155
[15] = test system: Mycobacterium tuberculosis; assay: Antimycobacterial activity against Mycobacterium tuberculosis over expressing DprE1 after 5 days by standard microdilution method; type: functional; settings: 120 h
[16] = Inhibition of Mycobacterium smegmatis DprE1 Y321H mutant using farnesylphosphoryl-beta-D-ribofuranose as substrate assessed as conversion of amplex red to resorufin after 30 mins; design: species or system Mycolicibacterium smegmatis
Outline: (§4)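 Recombinant M. smegmatis DprE1 (thioredoxin-6His fusion), wild type or Y321H, 75 nM. Enzyme was preincubated 30 min in FAD assay mix: 50 mM glycylglycine pH 8.5, 200 mM potassium glutamate, 10 μM FAD, 0.002% Brij-35, 2% DMSO. Reaction was started with 300 μM farnesylphosphoryl-β-D-ribofuranose, 0.01 mg/mL HRP and 50 μM amplex red at 25 °C.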

[17] = test system: Mycobacterium tuberculosis; assay: Antimycobacterial activity against Mycobacterium tuberculosis H37Rv at >MIC after 21 to 28 days; type: functional
[18] = test system: Mycobacterium tuberculosis; assay: Antimycobacterial activity against Mycobacterium tuberculosis over expressing PimA after 5 days by standard microdilution method; type: functional; settings: 120 h
Escherichia coli [19] = assay: Antimicrobial activity against Escherichia coli ARC523 at 100 uM; type: functional, organism-based; outline: as §2
[20] = Octanol-water partition coefficient, log D of the compound by shake-flask method; type: physicochemical
Haemophilus influenzae [21] = assay: Antimicrobial activity against Haemophilus influenzae ARC446 at 100 uM; type: functional, organism-based; outline: as §2
Klebsiella pneumoniae = assay: Antimicrobial activity against Klebsiella pneumoniae ARC1865 at 100 uM; type: functional, organism-based; outline: as §2
[22] = Inhibition of Mycobacterium smegmatis recombinant DprE1 using farnesylphosphoryl-beta-D-ribofuranose as substrate assessed as conversion of amplex red to resorufin after 30 mins; design: species or system Mycolicibacterium smegmatis
Outline: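 Msm DprE1 (thioredoxin-6His fusion of Msm Rv3790) at 75 nM, preincubated 30 min with 10 μM FAD. Buffer: 50 mM glycylglycine pH 8.5, 200 mM potassium glutamate, 0.002% Brij-35, 2% DMSO, 25 °C. Started with 300 μM farnesylphosphoryl-β-D-ribofuranose, 0.01 mg/mL HRP and 50 μM Amplex Red.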

[23] = test system: Mycobacterium tuberculosis; assay: Antimycobacterial activity against Mycobacterium tuberculosis H37Rv after 5 days by standard microdilution method; type: functional; settings: 120 h
Cytochrome P450 3A4 = Cytochrome P450 3A4 (Homo sapiens, UniProt P08684); assay: Inhibition of CYP3A4 (unknown origin); type: ADME; outline: as §3
Chain of Cytochrome P450 3A4 (P08684 whole entry): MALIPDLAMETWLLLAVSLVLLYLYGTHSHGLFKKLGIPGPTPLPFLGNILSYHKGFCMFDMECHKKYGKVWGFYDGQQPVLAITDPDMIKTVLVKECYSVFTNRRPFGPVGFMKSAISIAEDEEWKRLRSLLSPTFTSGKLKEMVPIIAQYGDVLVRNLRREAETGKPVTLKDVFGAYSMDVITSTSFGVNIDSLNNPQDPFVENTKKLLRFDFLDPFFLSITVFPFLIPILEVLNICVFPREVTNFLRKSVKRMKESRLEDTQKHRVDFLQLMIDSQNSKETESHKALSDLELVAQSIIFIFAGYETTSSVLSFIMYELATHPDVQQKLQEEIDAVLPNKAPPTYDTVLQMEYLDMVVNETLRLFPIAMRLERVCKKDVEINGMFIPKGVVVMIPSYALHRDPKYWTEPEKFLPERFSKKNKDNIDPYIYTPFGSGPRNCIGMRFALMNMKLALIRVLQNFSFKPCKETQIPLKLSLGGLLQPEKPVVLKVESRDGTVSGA

[24] = Solubility of the compound in 0.1 M phosphate buffer at pH 7.4 after 24 hrs by UV and MS analysis; type: physicochemical
[25] = test system: Mycolicibacterium smegmatis; assay: Binding affinity to Mycobacterium smegmatis recombinant DprE1 assessed as dissociation constant; outline: as §1
[26] = Intrinsic clearance in human liver microsomes at 1 uM up to 30 mins by LC-MS/MS analysis; type: ADME; settings: read-out: CLH
[27] = Cytotoxicity against human A549 cells after 72 hrs by resazurin based fluorescence assay; type: cell-based; settings: read-out: MIC
Outline: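 Cytotoxicity read as MMIC, the MIC on the A549 cell line.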

[28] = test system: Mycobacterium tuberculosis; assay: Antimycobacterial activity against Mycobacterium tuberculosis H37Rv under hypoxic condition after 6 days by resazurin assay; type: functional; settings: 144 h
Cytochrome P450 1A2 = biological target: T1, Cytochrome P450 1A2 (Homo sapiens, UniProt P05177); assay: Inhibition of CYP1A2 (unknown origin); type: ADME; outline: as §3
T1 sequence (P05177 whole entry): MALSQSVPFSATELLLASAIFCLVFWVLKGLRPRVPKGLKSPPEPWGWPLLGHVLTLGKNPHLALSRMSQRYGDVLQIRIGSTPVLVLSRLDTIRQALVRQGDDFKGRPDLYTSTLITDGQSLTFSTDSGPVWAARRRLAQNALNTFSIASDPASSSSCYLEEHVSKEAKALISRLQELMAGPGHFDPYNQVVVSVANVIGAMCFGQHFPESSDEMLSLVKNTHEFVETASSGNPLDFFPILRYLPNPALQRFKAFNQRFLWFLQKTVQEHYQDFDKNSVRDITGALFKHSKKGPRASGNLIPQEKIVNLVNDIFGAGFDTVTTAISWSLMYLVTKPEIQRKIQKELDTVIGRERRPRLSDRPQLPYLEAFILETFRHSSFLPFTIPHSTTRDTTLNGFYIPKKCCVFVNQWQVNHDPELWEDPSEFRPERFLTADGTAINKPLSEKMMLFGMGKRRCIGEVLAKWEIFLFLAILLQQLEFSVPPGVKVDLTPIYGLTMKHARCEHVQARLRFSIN

[29] = Permeability of the compound from basolateral to apical side in human Caco2 cells; type: ADME, cell-based; settings: Caco-2, read-out: permeability
Cytochrome P450 2D6 = Cytochrome P450 2D6 (Homo sapiens, UniProt P10635); assay: Inhibition of CYP2D6 (unknown origin); type: ADME; outline: as §3
Chain of Cytochrome P450 2D6 (P10635 whole entry): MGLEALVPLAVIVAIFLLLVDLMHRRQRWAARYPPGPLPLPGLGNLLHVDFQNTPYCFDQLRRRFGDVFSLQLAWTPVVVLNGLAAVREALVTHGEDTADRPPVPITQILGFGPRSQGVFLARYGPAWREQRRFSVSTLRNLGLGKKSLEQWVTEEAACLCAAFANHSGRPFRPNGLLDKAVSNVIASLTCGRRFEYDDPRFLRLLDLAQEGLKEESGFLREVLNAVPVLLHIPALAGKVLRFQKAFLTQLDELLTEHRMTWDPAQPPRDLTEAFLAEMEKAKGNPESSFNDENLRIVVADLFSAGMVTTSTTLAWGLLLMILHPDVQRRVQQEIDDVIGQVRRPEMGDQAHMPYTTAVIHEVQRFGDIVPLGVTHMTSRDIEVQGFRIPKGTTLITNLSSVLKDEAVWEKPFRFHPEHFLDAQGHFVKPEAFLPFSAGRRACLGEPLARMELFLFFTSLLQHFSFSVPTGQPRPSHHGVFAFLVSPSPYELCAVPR

Candida albicans = assay: Antimicrobial activity against Candida albicans ARC527 at 100 uM; type: functional, organism-based; outline: as §2
[30] = test system: Mycolicibacterium smegmatis; assay: Ratio of IC50 for Mycobacterium smegmatis DprE1 Y321H mutant to IC50 for Mycobacterium smegmatis recombinant wild type DprE1; outline: as §4

## Cn1ncc(C(=O)N2CCC(Nc3cc(=O)[nH]c4ccccc34)CC2)c1Cl
[1]
  fraction unbound at 18 h, 20 µM: 0.3
[2]
  TIME: 1.73 h
Pseudomonas aeruginosa [3]
  Activity: inactive
[4]
  MIC: 6.3 µM (≈ 2.43 µg/mL)
Haemophilus influenzae [5]
  Activity: inactive
Cytochrome P450 2C9
  INH: > 30 µM
[6]
  MIC: 3.1 µM (≈ 1.2 µg/mL)
[7]
  IC50: > 100 µM
[8]
  Activity: inactive
Streptococcus pneumoniae
  Activity: inactive
[9]
  T1/2: 1.2 h
[10]
  hepatocyte CLint at 1 µM: 1.5 µL/min/1e6 cells
[11]
  Papp A→B: 0.5 ×10⁻⁶ cm/s
Escherichia coli [12]
  Activity: inactive
Mu-type opioid receptor
  IC50: 21.9 µM
Pseudomonas aeruginosa [13]
  Activity: inactive
Cytochrome P450 2C19
  INH: > 30 µM
Staphylococcus aureus
  Activity: inactive
[14]
  Activity: inactive
[15]
  MIC: > 100 µM
[16]
  IC50: > 10 µM
[17]
  MBC: 6.3 µM (≈ 2.43 µg/mL)
[18]
  MIC: 3.1 µM (≈ 1.2 µg/mL)
Escherichia coli [19]
  Activity: inactive
[20]
  logD: 1.6
Haemophilus influenzae [21]
  Activity: inactive
Klebsiella pneumoniae
  Activity: inactive
[22]
  IC50: 0.15 µM
[23]
  MIC: 6.25 µM (≈ 2.41 µg/mL)
Cytochrome P450 3A4
  INH: > 30 µM
[24]
  solubility at 24 h: 255 µM (≈ 98.4 µg/mL)
[25]
  Kdiss: 0.00016 s⁻¹
[26]
  microsomal CLint at 1 µM: < 4 µL/min/mg
[27]
  MCC at 72 h: > 200 µM
[28]
  IC80: > 100 µM
Cytochrome P450 1A2
  INH: > 30 µM
[29]
  Papp B→A: 14 ×10⁻⁶ cm/s
Cytochrome P450 2D6
  INH: > 30 µM
Candida albicans
  Activity: inactive
[30]
  fold change (FC): > 63

From ChEMBL document CHEMBL3286182, “4-aminoquinolone piperidine amides: noncovalent inhibitors of DprE1 with long residence time and potent antimycobacterial activity” (J Med Chem, 2014)
